Source: PubChem
CSC inhib: blocks cancer stem cells. cancer stem cell-like cells viability, luminescence. inhibition, % at 7.5 µM. 300,000 compounds, 1.1% hits. AID 2717; in the data active means inhibition above about 75%; inconclusive means no clear call, values can overlap the other calls; tested in HMLE shEcad cells
NALP3 yeast inh: blocks the NALP3 inflammasome reconstituted in yeast. Yeast reconstituted NLRP3/ASC/caspase-1, beta-gal luminescence, 24 h. inhibition, % at 10 µM. 330,000 compounds, 0.39% hits. AID 2825;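 active means inhibition of 50% or more; inactive means inhibition below 50%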
Beta apoptosis: blocks beta cell apoptosis. AID 435005. 300,000 compounds, 0.8% hits. protection from apoptosis, % (test concentration not listed). INS-1E cytokine-induced death, ATP luminescence, 48 h; percent of positive-control rescue, neutral wells zero;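 active means Every replicate reaches about 75%, or at least half do and their mean reaches it too, limit read from the data; inconclusive means At least half of replicates reach the limit but their mean does not; inactive means Under half of replicates reach the limit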;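 further: higher means more ATP so stronger rescue from cytokine killing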
Calb FLC: affects C. albicans growth with fluconazole. growth inhibition, % (test concentration not listed). 300,000 compounds, 0.57% hits. C. albicans CaCi-2 (fluconazole-resistant clinical isolate) + fluconazole, Alamar Blue growth, 48 h. AID 1979;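 active means growth inhibition above about 58% in most replicates, limit read from the data, passing the limit was not always enough; inconclusive means exactly half the replicates above a set limit; inactive means most replicates below a set limit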;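 further: all wells also contain fluconazole at 8 µg/ml as a sub-toxic cotreatment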
Mdm2-MdmX inh: disrupts the human Mdm2-MdmX interaction; O15151+Q00987; 330,000 compounds, 3% hits; AID 485346; SaOS-2 split-luciferase Mdm2/MdmX complementation, luminescence; inhibition, % at 8 µM;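 active means inhibition of at least 50% at 8 µM in the primary screen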
T cruzi repl: blocks replication of Trypanosoma cruzi; T. cruzi beta-gal in NIH3T3, luminescence, 90 h; AID 1885; inhibition, % (no concentration beside the values); 300,000 compounds, 1.4% hits;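 active means mean inhibition across valid replicates above about 55%, limit read from the data; inconclusive means mean below that limit but half or more replicates reach it; inactive means mean below it, under half of replicates reach it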;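 further: signal also drops with host cell toxicity which is not excluded here; higher percent means less beta-gal luminescence so fewer parasites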
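System – NIH/3T3 host cells with β-galactosidase reporter T. cruzi · Doses – single 50 nL compound addition per well in DMSO · Reagent – 5000 T. cruzi trypomastigotes/well · Medium – Low-serum DMEM with 2% FBS · Timing – ≥90 h infection period, 3 h prior cell attachment · Evaluation – parasite load inhibition, % · Technique – GalScreen luminescence, 60 min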
Mdm2-MdmX conf: confirmation of human Mdm2/MdmX interaction inhibitors; shares compounds with Mdm2-MdmX inh; Mdm2-MdmX binding, luminescent assay; inhibition, % at 8 µM; 10,000 compounds, 55% hits; in the data active means inhibition above about 40%
Full FLuc ctr: full-length luciferase inhibition in Mdm2/MdmX counter-screen | shares compounds with Mdm2-MdmX inh | SaOS-2 full-length luciferase counterscreen, luminescence | inhibition, % at 8 µM | 6,200 compounds, 77% hits;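 active means mean inhibition at 8 µM reaching about 37%, which flags the compound as non-specific, limit read from the data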;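 further: p53-null SaOS-2 cells with luciferase driven by a doxycycline-inducible promoter; compound on cells about two nights before reading with doxycycline added after day one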
Numbers stand for hits; 0 = inactive; ? = inconclusive; - = no result shown. Hits are enriched below; roughly 5.3% of the tested compounds scored in any of these assays.

SMILES	CSC inhib	NALP3 yeast inh	Beta apoptosis	Calb FLC	Mdm2-MdmX inh	T cruzi repl	Mdm2-MdmX conf	Full FLuc ctr
COc1ccc(N2CCN(C(=O)c3cc(-c4cccs4)nc4ccccc34)CC2)cc1	0	0	0	0	0	0	-	-
CCN1CCc2c(sc(NC(=O)c3cc4ccccc4cc3OC)c2C(N)=O)C1	0	0	0	-	100.4	58.4	0	-
Nc1nonc1C(=O)NCCNCc1ccccc1OCc1ccccc1F	-	0	0	0	56	0	0	-
COc1ccc(-c2cc3c(=O)n(CC(=O)NCc4ccccc4F)ncn3n2)cc1	0	0	0	0	70	0	0	-
O=C(NCCCN1CCCCCC1)c1ccc2c(Cl)c3c(nc2c1)CCCC3	0	0	0	0	59	0	0	-
Cn1nnnc1Sc1ncnc2scc(-c3cccc(S(C)(=O)=O)c3)c12	0	0	0	-	84	-	70	0
CCCC1=Nc2cc(C(=O)NCCCOCC)ccc2Sc2ccccc21	0	0	0	0	59.8	0	72.4	123.5
O=C(c1ccc(S(=O)(=O)c2cccc(Cl)c2)c([N+](=O)[O-])c1)N1CCN(Cc2ccccc2)CC1	-	0	-	0	94	0	85	58
COc1ccc(CCC(=O)OC(C)C(=O)c2ccc(C)cc2)cc1 (centres undefined)	0	0	0	0	66.7	0	0	-
CCCCOc1ccc(/C=C/C(=O)OCC(=O)NC(=O)NCC(C)C)cc1OCC	0	0	0	0	0	0	-	-
COc1ccc(/C=N/NC(=O)c2cc3c(OC)ccc(OC)c3[nH]2)cc1O	0	0	0	0	61.1	0	47.5	90.5
C#CCNC(=O)C1CCN(c2ccc(S(=O)(=O)N3CCOCC3)cc2Cl)CC1	0	0	0	0	0	0	-	-
CN(C)C/C=C/C(=O)Nc1cccc(-c2c[nH]c3ncnc(Oc4ccc(NC(=O)CC(=O)Nc5ccc(F)cc5)cc4F)c23)c1	-	0	0	-	68.0	-	0	-
COC(=O)c1ccccc1NC(=O)CN1CCC(C(=O)c2ccc3c(c2)OCCO3)CC1	0	0	0	0	62	0	60	99
CCN1CCN(Cc2ccc(NC(=O)c3cc(NC(=O)c4cc(C)on4)cc(OC)c3)cc2C(F)(F)F)CC1	0	0	0	0	91	0	0	46
Cc1nc(SCc2nc3ccc(F)cc3[nH]2)c2oc3ccccc3c2n1	-	0	0	-	0	-	-	-
Cc1noc(C)c1CSc1nc2ccccc2c(=O)n1-c1ccc(F)cc1F	0	0	0	0	66	?	53	58
Cc1ccc(S(=O)(=O)N2CCC(C(=O)NNC(=O)c3ccccc3O)CC2)cc1C	0	0	0	0	53	0	50	46
COc1ccc(-c2c(C#N)sc(C(N)=O)c2-c2ccc(OC)cc2)cc1	0	0	0	0	0	0	-	-
CC(C)/C=N/Nc1nc2c(c(=O)n(C)c(=O)n2C)n1C	0	0	-	0	0	0	-	-
Cc1ccc(OCCn2ccnc2)c(C)c1	0	0	0	0	0	0	-	-
CCOc1cc(-c2cn(S(=O)(=O)c3cccc4nsnc34)nc2N)cc(OCC)c1OCC	0	0	0	0	0	0	-	-
CN1CCN(C(=O)c2cc3c(C(F)(F)F)nn(C)c3s2)CC1	0	0	0	0	0	0	-	-
Cc1cccc2c(N=O)c(O)n(CCc3ccccc3)c12	0	0	0	0	0	0	-	-
O=C(NCc1ccncc1)c1cn(-c2ccccc2)nc1-c1cccnc1	-	0	0	0	0	0	-	-
SMILES	CSC inhib	NALP3 yeast inh	Beta apoptosis	Calb FLC	Mdm2-MdmX inh	T cruzi repl	Mdm2-MdmX conf	Full FLuc ctr
CCN(CC)S(=O)(=O)c1ccc(N/N=C/c2ccc(O)cc2O)nc1	112	0	0	91	65	0	78	50
O=C(c1cccs1)N1CCc2c([nH]c3ccccc23)C1c1ccc(Cl)cc1 (centres undefined)	0	0	0	0	72.8	0	58.4	97.2
COCCN(C(=O)COC(=O)/C=C/c1cccs1)c1c(N)n(Cc2ccccc2)c(=O)[nH]c1=O	0	0	0	0	0	0	-	-
COc1cccc(Cl)c1NC(=O)N1CCN(c2cc(C)nc3ccccc23)CC1	0	0	0	0	55	0	0	-
Oc1ccc(N=Nc2ccc3c(c2)OCO3)c2ccccc12	140.0	0	99.0	0	93.8	?	91.5	58.6
COc1ccc(S(=O)(=O)N2CCCCC2)cc1NC(=O)c1cccnc1SC	0	0	0	0	0	0	-	-
CCCn1c(SCC(=O)Nc2nc(-c3ccc(OC)cc3)cs2)nc2c1c(=O)n(C)c(=O)n2C	0	0	0	0	68.4	0	0	-
COc1cc(OC)cc(C(=O)Nc2ccc(N3CCN(C(=O)c4cccs4)CC3)cc2)c1	0	0	0	0	63	0	70	69
O=C1CCCC2=C1C(c1ccccn1)Nc1ccc(C(=O)c3ccccc3)cc1N2 (centres undefined)	0	0	0	0	0	0	-	-
CN(c1cccc(NC(=O)CN(c2ccc(C34CC5CC(CC(C5)C3)C4)cc2)S(C)(=O)=O)c1)S(C)(=O)=O	0	0	0	0	75.8	65.3	53.6	78.1
COc1ccccc1NC(=S)NC(=O)/C=C/c1ccco1	-	0	-	0	0	0	-	-
O=C1C(N2CCOCC2)=C(n2nnc3ccccc32)C(=O)c2ccccc21	110	0	120	0	73	?	0	-
c1ccc(C[C@H]2CN=C(Nc3ccccc3)N2CCC2CCCC2)cc1	0	0	0	-	0	-	-	-
Cc1ccc(CNC(=O)c2nnn(CC(=O)Nc3cc(C)cc(C)c3)c2N)cc1	0	0	-	0	0	0	-	-
CCOC(=O)c1nnc(-c2ccccc2)nc1Sc1c(Cl)cccc1Cl	0	0	0	0	0	0	-	-
O=C(COC(=O)c1ccc2c(=O)n3c(nc2c1)CCC3)Nc1ccccc1F	0	0	0	0	0	0	-	-
CC(C)[C@H](CO)Nc1nc(NCc2ccc(S(N)(=O)=O)cc2)c2ncn(C(C)C)c2n1	0	0	0	0	79.2	0	64.0	51.3
O=C(CSC(=S)N1CCCC1)c1ccccc1	0	0	0	0	0	0	-	-
CCOc1ccc2c(c1)C(C)=CC(C)(C)N2S(=O)(=O)c1ccc(F)cc1	0	0	-	0	51	0	53	49
C[C@H](CO)N1C[C@H](C)[C@@H](CN(C)S(=O)(=O)c2ccc(F)cc2)Oc2ccc(NC(=O)Nc3ccccc3)cc2C1=O	0	0	0	-	0	-	-	-
COCCCNc1nc(N)c([N+](=O)[O-])c(Nc2ccccc2OC)n1	0	0	0	0	61	0	0	-
Cn1c(-c2ccccc2)c(CCO)c2ccccc21	0	0	0	0	0	0	-	-
